Test results: ChEMBL document CHEMBL3739416, “Discovery of a marine-derived bis-indole alkaloid fascaplysin, as a new class of potent P-glycoprotein inducer and establishment of its structure-activity relationship” (Eur J Med Chem, 2016)
Active and inactive are the calls of the source. The rule behind the calls is not given here.

Key:
LS180 [1] = assay: Induction of P-glycoprotein in human LS180 cells assessed as accumulation of intracellular rhodamine-123 at 1 uM after 48 hrs by fluorescence assay relative to control; assay type: cell-based
In short: (§1)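 LS-180 colorectal cells, seeded at 2 × 10⁴ per well, were grown 24 h and then exposed to compound for 48 h, with 0.1% final DMSO. Rifampicin at 10 µM served as the reference inducer. Cells were held in HANKS buffer for 40 min, then loaded with Rh123 for 90 min and washed four times in cold PBS. Lysis was 1 h in 0.1% Triton X-100/0.2 N NaOH. Read-out was intracellular Rh123 per total protein, expressed as % of untreated control. Values are the mean ± SD of three experiments.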

[2] = Cytotoxicity against human LS180 cells assessed as cell viability at 10 uM after 48 hrs by MTT assay relative to control; assay type: cell-based; conditions: read-out: Activity
In short: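 LS-180 cells were seeded at 1 × 10⁴ per well, allowed 24 h, then treated with compound. MTT dye was added 4 h before the end. Formazan was dissolved in DMSO and absorbance read at 570 nm. Viability was expressed relative to the untreated control, taken as 100%.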

LS180 [3] = assay: Induction of P-glycoprotein in human LS180 cells assessed as accumulation of intracellular rhodamine-123 at 5 uM after 48 hrs by fluorescence assay; assay type: cell-based; in short: as §1
LS180 [4] = assay: Induction of P-glycoprotein in human LS180 cells assessed as accumulation of intracellular rhodamine-123 at 125 nM after 48 hrs by fluorescence assay relative to control; assay type: cell-based; in short: as §1
LS180 [5] = assay: Induction of P-glycoprotein in human LS180 cells assessed as accumulation of intracellular rhodamine-123 at 62.5 nM after 48 hrs by fluorescence assay relative to control; assay type: cell-based; in short: as §1
LS180 [6] = assay: Induction of P-glycoprotein in human LS180 cells assessed as accumulation of intracellular rhodamine-123 at 250 nM after 48 hrs by fluorescence assay relative to control; assay type: cell-based; in short: as §1
LS180 [7] = assay: Induction of P-glycoprotein in human LS180 cells assessed as accumulation of intracellular rhodamine-123 at 500 nM after 48 hrs by fluorescence assay relative to control; assay type: cell-based; in short: as §1
LS180 [8] = assay: Induction of P-glycoprotein expression in human LS180 cells at 1 uM by Western blot analysis relative to control; assay type: cell-based
[9] = Thermodynamic aqueous solubility of the compound in water; assay type: physicochemical; conditions: read-out: Therm_solubility
[10] = Thermodynamic aqueous solubility of the compound in phosphate buffer saline; assay type: physicochemical; conditions: read-out: Therm_solubility
[11] = Thermodynamic aqueous solubility of the compound in stimulated gastric fluid; assay type: ADME; conditions: simulated gastric fluid; read-out: Therm_solubility
[12] = Thermodynamic aqueous solubility of the compound in stimulated intestinal fluid; assay type: ADME; conditions: simulated intestinal fluid; read-out: Therm_solubility
[13] = Cytotoxicity against HGF cells assessed as cell viability after 48 hrs by MTT assay; assay type: cell-based; conditions: Homo sapiens
In short: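 Normal human gingival fibroblasts grown in MEM with 1% non-essential amino acids, 10% FCS, penicillin G and streptomycin at 37 °C, 5% CO2. Seeded at 1 × 10⁴ cells/well for 24 h, then compound-treated. MTT added 4 h before the end, formazan dissolved in DMSO, absorbance read at 570 nm. Viability expressed relative to untreated control set as 100%.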

LS180 [14] = assay: Induction of P-glycoprotein in human LS180 cells assessed as accumulation of intracellular rhodamine-123 at 10 uM after 48 hrs by fluorescence assay relative to control; assay type: cell-based; in short: as §1

| Compound | Activity (LS180 [1]) [%] | viability at 48 h, 10 µM [2] [%] | Activity (LS180 [3]) | also measured |
| --- | --- | --- | --- | --- |
| O=C(c1c[nH]c2ccccc12)c1nccc2c1[nH]c1ccccc12 | 99.4 | 78.7 | – | – |
| O=[N+]([O-])c1ccc(CN2CCc3c([nH]c4ccccc34)C2)o1 | – | – | inactive | – |
| O=C(c1ccc(Br)o1)N1CCc2c([nH]c3ccccc23)C1 | – | – | inactive | – |
| O=C(c1cc(Cl)ccc1Cl)c1nccc2c1[nH]c1ccccc12 | 103 | 69.6 | – | – |
| O=C(c1c(F)cccc1Cl)c1nccc2c1[nH]c1ccccc12 | 89.6 | 60.1 | – | – |
| O=C(c1ccc(C(F)(F)F)cc1)c1nccc2c1[nH]c1ccccc12 | 107 | 106 | – | – |
| O=C(c1cc(F)c(Cl)cc1Cl)c1nccc2c1[nH]c1ccccc12 | 106 | 92.4 | – | – |
| c1ccc2[nH]c(CN3CCc4c([nH]c5ccccc45)C3)nc2c1 | – | – | inactive | – |
| c1ccc2cc(CN3CCc4c([nH]c5ccccc45)C3)ccc2c1 | – | – | inactive | – |
| O=C(c1ccc2ccccc2n1)N1CCc2c([nH]c3ccccc23)C1 | – | – | inactive | – |
| O=C1c2cc(Cl)ccc2-[n+]2ccc3c([nH]c4ccccc43)c21 | 58.7 | 67.9 | – | – |
| O=C(c1ccccc1)c1nccc2c1[nH]c1ccccc12 | 94.6 | 67.5 | – | – |
| O=C(c1ccccc1Cl)c1nccc2c1[nH]c1ccccc12 | 105 | 89.4 | – | – |
| O=C(c1ccc(-c2cccc([N+](=O)[O-])c2)o1)N1CCc2c([nH]c3ccccc23)C1 | – | – | inactive | – |
| O=C(c1cc2ccccc2o1)N1CCc2c([nH]c3ccccc23)C1 | – | – | inactive | – |
| O=C(N1CCOCC1)N1CCc2c([nH]c3ccccc23)C1 | – | – | inactive | – |
| O=C(c1ccc(Cl)c(Cl)c1Cl)c1nccc2c1[nH]c1ccccc12 | 104 | 84.9 | – | – |
| c1ccc2c3c([nH]c2c1)CN(Cc1ccncc1)CC3 | – | – | inactive | – |
| C[n+]1ccc2c([nH]c3ccccc32)c1C(=O)c1ccc(C(F)(F)F)cc1 | 78.5 | 75.7 | – | – |
| c1ccc2nc(CN3CCc4c([nH]c5ccccc45)C3)ccc2c1 | – | – | inactive | – |
| O=C1c2ccc(Cl)cc2-[n+]2ccc3c([nH]c4ccccc43)c21 | 57.1 | 66.2 | – | – |
| O=C(c1ccccc1F)c1nccc2c1[nH]c1ccccc12 | 101 | 98.4 | – | – |
| O=C(c1cc(F)c(F)cc1Cl)c1nccc2c1[nH]c1ccccc12 | 112 | 81.9 | – | – |
| CN1CCN(C(=O)N2CCc3c([nH]c4ccccc34)C2)CC1 | – | – | inactive | – |
| O=C(c1c[nH]c2ccccc12)N1CCc2c([nH]c3ccccc23)C1 | – | – | inactive | – |

| Compound | Activity (LS180 [1]) [%] | viability at 48 h, 10 µM [2] [%] | Activity (LS180 [3]) | also measured |
| --- | --- | --- | --- | --- |
| C[n+]1ccc2c([nH]c3ccccc32)c1C(=O)c1ccccc1Cl | 71.4 | 69.7 | – | – |
| C[n+]1ccc2c([nH]c3ccccc32)c1C(=O)c1ccccc1Br.[I-] | 70.1 | 69.1 | – | Activity (LS180 [4]): 41.8%; Activity (LS180 [5]): 80%; Activity (LS180 [6]): 42.3%; Activity (LS180 [7]): 33.6%; fold change (FC) (LS180 [8]): 8; solubility thermodynamic [9]: 0.8 mg/mL; solubility thermodynamic [10]: 0.8 mg/mL; solubility thermodynamic [11]: 0.8 mg/mL; solubility thermodynamic [12]: 0.8 mg/mL |
| COc1ccc(C(=O)c2nccc3c2[nH]c2ccccc23)c(OC)c1 | 108 | 82.2 | – | – |
| C[n+]1ccc2c([nH]c3ccccc32)c1C(=O)c1ccccc1 | 75.2 | 77.5 | – | – |
| c1ccc2c(CN3CCc4c([nH]c5ccccc45)C3)c3ccccc3cc2c1 | – | – | inactive | – |
| Clc1ccc(CN2CCc3c([nH]c4ccccc34)C2)s1 | – | – | inactive | – |
| C[n+]1ccc2c([nH]c3ccccc32)c1C(=O)c1c[nH]c2ccccc12 | 77.6 | 69.1 | – | – |
| O=C1c2cc(F)c(Cl)cc2-[n+]2ccc3c([nH]c4ccccc43)c21 | 55.5 | 36.8 | – | – |
| O=C1c2c(Cl)cccc2-[n+]2ccc3c([nH]c4ccccc43)c21 | 59.2 | 63.4 | – | – |
| O=C(c1ccc(-c2ccccc2)cc1)N1CCc2c([nH]c3ccccc23)C1 | – | – | inactive | – |
| Cc1noc(C)c1CN1CCc2c([nH]c3ccccc23)C1 | – | – | inactive | – |
| O=C1NCCN1C(=O)N1CCc2c([nH]c3ccccc23)C1 | – | – | inactive | – |
| O=C(c1ccc(-c2cc(C(F)(F)F)ccc2Cl)o1)N1CCc2c([nH]c3ccccc23)C1 | – | – | inactive | – |
| O=C1c2ccc(Cl)c(Cl)c2-[n+]2ccc3c([nH]c4ccccc43)c21 | 57.8 | 57.4 | – | – |
| O=C1c2ccccc2-[n+]2ccc3c([nH]c4ccccc43)c21.[Cl-] [FASCAPLYSIN CHLORIDE] | 57.6 | 57.5 | – | Activity (LS180 [4]): 39.3%; Activity (LS180 [5]): 42.9%; Activity (LS180 [6]): 43.7%; Activity (LS180 [7]): 34.5%; IC50 [13]: 4 µM; solubility thermodynamic [9]: > 1.5 mg/mL; solubility thermodynamic [10]: > 1.5 mg/mL; solubility thermodynamic [11]: > 1.5 mg/mL; solubility thermodynamic [12]: > 1.5 mg/mL |
| C[n+]1ccc2c([nH]c3ccccc32)c1C(=O)c1ccccc1F | 79 | 69.8 | – | – |
| O=C(c1ccccc1Br)c1nccc2c1[nH]c1ccccc12 | 105 | 80.3 | – | – |
| O=C(c1ccc(Cl)cc1Cl)c1nccc2c1[nH]c1ccccc12 | 97.3 | 98.8 | – | – |
| O=C(c1cnccn1)N1CCc2c([nH]c3ccccc23)C1 | – | – | inactive | – |
| Cc1ccsc1C(=O)N1CCc2c([nH]c3ccccc23)C1 | – | – | inactive | – |
| Cc1ncsc1C(=O)N1CCc2c([nH]c3ccccc23)C1 | – | – | inactive | – |
| O=C(c1ccc([N+](=O)[O-])s1)N1CCc2c([nH]c3ccccc23)C1 | – | – | inactive | – |
| O=C1c2cc(F)c(F)cc2-[n+]2ccc3c([nH]c4ccccc43)c21.[Cl-] | 49.6 | 63.5 | – | Activity (LS180 [4]): 33.8%; Activity (LS180 [5]): 35.5%; Activity (LS180 [6]): 35.3%; Activity (LS180 [7]): 30.6%; fold change (FC) (LS180 [8]): 4; solubility thermodynamic [9]: > 1.5 mg/mL; solubility thermodynamic [10]: 0.08 mg/mL; solubility thermodynamic [11]: 0.08 mg/mL; solubility thermodynamic [12]: < 0.005 mg/mL |
| CO[C@H]1/C=C/O[C@@]2(C)Oc3c(C)c(O)c4c(O)c(c(/C=N/N5CCN(C)CC5)c(O)c4c3C2=O)NC(=O)/C(C)=C\C=C\[C@H](C)[C@H](O)[C@@H](C)[C@@H](O)[C@@H](C)[C@H](OC(C)=O)[C@@H]1C | – | – | – | Activity (LS180 [14]): 67.1% |
